According to the M2OR odorant receptor database:

How the values were obtained:
Settings in all cases: stereoisomer not certain
[1] = target: T1, OR1D2 (Homo sapiens) (UniProt P34982)
T1 sequence (whole entry): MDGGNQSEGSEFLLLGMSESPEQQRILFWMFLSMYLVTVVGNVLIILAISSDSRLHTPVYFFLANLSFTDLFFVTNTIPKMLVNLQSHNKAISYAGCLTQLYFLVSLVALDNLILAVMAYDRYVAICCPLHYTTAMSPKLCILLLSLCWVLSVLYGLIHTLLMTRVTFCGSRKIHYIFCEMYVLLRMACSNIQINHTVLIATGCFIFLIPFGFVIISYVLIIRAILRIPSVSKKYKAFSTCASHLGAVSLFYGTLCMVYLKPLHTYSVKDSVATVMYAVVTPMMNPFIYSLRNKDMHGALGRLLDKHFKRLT
Method in brief: (§1)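 Assay methods differ from source to source, frequently being transient luciferase assays in mammalian cell lines. For each receptor–molecule pair, the label responsive (active) applies when the original authors judged the measured signal statistically different from baseline, and non-responsive (inactive) applies otherwise.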

[2] = tested on: T2, OR1B1
T2 sequence (whole entry): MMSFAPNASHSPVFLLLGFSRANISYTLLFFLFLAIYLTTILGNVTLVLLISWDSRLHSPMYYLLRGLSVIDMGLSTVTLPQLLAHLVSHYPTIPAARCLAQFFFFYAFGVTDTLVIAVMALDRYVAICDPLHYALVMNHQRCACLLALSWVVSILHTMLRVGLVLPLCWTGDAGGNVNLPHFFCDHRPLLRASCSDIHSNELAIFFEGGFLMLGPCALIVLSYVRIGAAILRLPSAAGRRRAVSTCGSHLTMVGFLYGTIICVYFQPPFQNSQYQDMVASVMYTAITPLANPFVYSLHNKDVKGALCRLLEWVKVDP
Method in brief: as §1

[3] = target: T3, OR1C1 (Homo sapiens) (UniProt Q15619)
T3 sequence (whole entry): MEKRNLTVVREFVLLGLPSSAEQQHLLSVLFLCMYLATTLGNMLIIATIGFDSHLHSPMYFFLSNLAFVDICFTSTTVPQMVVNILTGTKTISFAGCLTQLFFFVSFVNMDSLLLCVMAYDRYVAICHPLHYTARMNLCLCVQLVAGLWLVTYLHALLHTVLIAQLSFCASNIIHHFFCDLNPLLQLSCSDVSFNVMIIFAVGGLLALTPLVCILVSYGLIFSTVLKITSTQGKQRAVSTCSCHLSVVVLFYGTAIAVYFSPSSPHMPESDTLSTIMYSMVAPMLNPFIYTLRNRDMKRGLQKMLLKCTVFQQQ
Method in brief: as §1

Compound | odorant receptor agonist call [1] | odorant receptor agonist call [2] | odorant receptor agonist call [3]
CC(CCO)c1ccccc1 (stereo not given) | inactive |  | 
O=CCCc1ccccc1 | active |  | 
O=CCCCc1ccccc1 | active |  | 
CC(C)c1ccccc1 | inactive |  | 
CCCCCC(S)C(C)CO (stereo not given) | inactive | inactive | inactive
CCC1OC(C)=C(O)C1=O (stereo not given) | inactive | inactive | inactive
